Laboratory results from ChEMBL document CHEMBL4732238, “Synthesis, biological evaluation, and structure-activity relationships of new tubulin polymerization inhibitors based on 5-amino-1,2,4-triazole scaffold” (Bioorg Med Chem Lett, 2021).

Tests used:
K562 = assay: Antiproliferative activity against human K562 cells assessed as cell growth inhibition by MTT assay; type: functional, cell-based
HeLa [1] = assay: Antiproliferative activity against human HeLa cells assessed as cell growth inhibition at 100 uM by MTT assay relative to control; type: functional; settings: read-out: GI
Summary of the method: (§1)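 Five human lines (MCF-7, HeLa, A549, PC-3, Panc-1) exposed to a single 100 μM concentration. Viability read by MTT. Results expressed as […] versus untreated control cells.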

PANC-1 [2] = assay: Antiproliferative activity against human PANC-1 cells assessed as cell growth inhibition at 100 uM by MTT assay relative to control; type: functional; settings: read-out: GI; summary of the method: as §1
HeLa [3] = assay: Antiproliferative activity against human HeLa cells assessed as cell growth inhibition by MTT assay; type: functional, cell-based
Summary of the method: (§2)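 MTT antiproliferation readout. […] Mean ± SD from three independent experiments.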

A549 = assay: Antiproliferative activity against human A549 cells assessed as cell growth inhibition at 100 uM by MTT assay relative to control; type: functional; settings: read-out: GI; summary of the method: as §1
MCF7 [4] = assay: Antiproliferative activity against human MCF7 cells assessed as cell growth inhibition by MTT assay; type: functional, cell-based; summary of the method: as §2
MCF7 [5] = assay: Antiproliferative activity against human MCF7 cells assessed as cell growth inhibition at 100 uM by MTT assay relative to control; type: functional; settings: read-out: GI; summary of the method: as §1
PANC-1 [6] = assay: Antiproliferative activity against human PANC-1 cells assessed as cell growth inhibition by MTT assay; type: functional, cell-based; summary of the method: as §2
PC-3 = assay: Antiproliferative activity against human PC-3 cells assessed as cell growth inhibition at 100 uM by MTT assay relative to control; type: functional; settings: read-out: GI; summary of the method: as §1
Tubulin (Homo sapiens) = Tubulin (Homo sapiens) (UniProt P68371+Q9H4B7+P0DPH7+P68366+Q13509+Q71U36+P04350+Q3ZCM7+P07437+P68363+Q9BQE3+Q6PEY2+Q13885+Q9BVA1+Q9BUF5); assay: Inhibition of tubulin (unknown origin) polymerization at 10 uM measured every 1 min over 20 mins by fluorescence assay relative to control; type: protein-complex assay
Summary of the method: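 Tubulin in reaction buffer incubated at 37 °C with test agent at final 10 μM; control 1% DMSO. Polymerization followed at 340 nm, read every minute over 20 min. Run three times.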

HeLa [7] = assay: Cell cycle arrest in human HeLa cells assessed as accumulation at S phase at 40 uM measured after 48 hrs by propidium iodide staining based flow cytometry (reference value: 30.73 %); type: functional
HeLa [8] = assay: Cell cycle arrest in human HeLa cells assessed as accumulation at G2/M phase at 40 uM measured after 48 hrs by propidium iodide staining based flow cytometry (reference value: 14.45 %); type: functional
HeLa [9] = assay: Cell cycle arrest in human HeLa cells assessed as accumulation at G1/G0 phase at 40 uM measured after 48 hrs by propidium iodide staining based flow cytometry (reference value: 54.82 %); type: functional
HeLa [10] = assay: Cell cycle arrest in human HeLa cells assessed as accumulation at G1/G0 phase at 20 uM measured after 48 hrs by propidium iodide staining based flow cytometry (reference value: 54.82 %); type: functional
HeLa [11] = assay: Cell cycle arrest in human HeLa cells assessed as accumulation at G1/G0 phase at 10 uM measured after 48 hrs by propidium iodide staining based flow cytometry (reference value: 54.82 %); type: functional
HeLa [12] = assay: Cell cycle arrest in human HeLa cells assessed as accumulation at S phase at 10 uM measured after 48 hrs by propidium iodide staining based flow cytometry (reference value: 30.73 %); type: functional
HeLa [13] = assay: Cell cycle arrest in human HeLa cells assessed as accumulation at S phase at 20 uM measured after 48 hrs by propidium iodide staining based flow cytometry (reference value: 30.73 %); type: functional
HeLa [14] = assay: Cell cycle arrest in human HeLa cells assessed as accumulation at G2/M phase at 10 uM measured after 48 hrs by propidium iodide staining based flow cytometry (reference value: 14.45 %); type: functional
HeLa [15] = assay: Cell cycle arrest in human HeLa cells assessed as accumulation at G2/M phase at 20 uM measured after 48 hrs by propidium iodide staining based flow cytometry (reference value: 14.45 %); type: functional

| Structure (SMILES) | inhibition of growth at 100 µM (HeLa [1]) [%] | inhibition of growth at 100 µM (PANC-1 [2]) [%] | inhibition of growth at 100 µM (A549) [%] | inhibition of growth at 100 µM (MCF7 [5]) [%] | inhibition of growth at 100 µM (PC-3) [%] | further results |
| --- | --- | --- | --- | --- | --- | --- |
| COc1cc(-c2nc(N)n(CC(=O)c3cccc(Br)c3)n2)cc(OC)c1OC | 66 | 51 | 35 | 59 | – | IC50 (K562): > 100 µM; IC50 (HeLa [3]): 58.2 µM; IC50 (MCF7 [4]): 68.4 µM; IC50 (PANC-1 [6]): 79.6 µM |
| COc1cc(-c2nc(N)n(CC(=O)Nc3cccc(C)c3)n2)cc(OC)c1OC | 18 | 10 | 34 | 23 | 50 | – |
| COc1cc(-c2nc(N)n(Cc3cc(OC(F)(F)F)cc(OC(F)(F)F)c3)n2)cc(OC)c1OC | 73 | 71 | 6 | 55 | 36 | IC50 (K562): 31.5 µM; IC50 (HeLa [3]): 53.1 µM; IC50 (MCF7 [4]): > 100 µM; IC50 (PANC-1 [6]): 73 µM |
| COc1cc(-c2nc(N)n(Cc3ccc([N+](=O)[O-])cc3)n2)cc(OC)c1OC | 58 | 53 | 13 | 52 | 21 | IC50 (K562): > 100 µM; IC50 (HeLa [3]): 57.2 µM; IC50 (MCF7 [4]): 82.1 µM; IC50 (PANC-1 [6]): > 100 µM |
| COc1cc(-c2nc(N)n(CC(=O)c3ccc(C)cc3)n2)cc(OC)c1OC | 70 | 17 | – | 53 | 35 | IC50 (K562): 33 µM; inhibition (Tubulin (Homo sapiens)): 42%; IC50 (HeLa [3]): 54 µM; IC50 (MCF7 [4]): 53 µM; IC50 (PANC-1 [6]): > 100 µM |
| COc1cccc(NC(=O)Cn2nc(-c3cc(OC)c(OC)c(OC)c3)nc2N)c1 | 39 | – | – | – | 6 | – |
| COc1cc(-c2nc(N)n(CC(=O)c3ccc(F)c(F)c3)n2)cc(OC)c1OC | 31 | 52 | 14 | 48 | 28 | – |
| COc1cc(-c2nc(N)n(CC(=O)Nc3ccc(C)c(C)c3)n2)cc(OC)c1OC | 20 | 32 | 29 | 32 | – | – |
| COc1cc(-c2nc(N)n(CC(=O)c3ccc(F)cc3)n2)cc(OC)c1OC | 9 | – | 13 | 27 | 18 | – |
| COc1cc(-c2nc(N)n(CC(=O)Nc3ccc(N(C)C)cc3)n2)cc(OC)c1OC | 29 | – | 7 | 14 | – | – |
| COc1cc(-c2nc(N)n(Cc3ccc(F)cc3)n2)cc(OC)c1OC | 28 | 7 | 42 | 34 | 41 | – |
| COc1cc(-c2nc(N)n(CC(=O)c3ccc(Cl)cc3)n2)cc(OC)c1OC | 38 | 6 | 26 | – | 26 | – |
| COc1cc(-c2nc(N)n(CC(=O)Nc3ccc(Cl)cc3)n2)cc(OC)c1OC | 30 | 12 | 22 | 37 | 14 | – |
| COc1cc(-c2nc(N)n(CC(=O)c3ccccc3)n2)cc(OC)c1OC | 42 | 4 | 15 | 30 | – | – |
| COc1cc(-c2nc(N)n(CC(=O)Nc3ccc(C)cc3F)n2)cc(OC)c1OC | 32 | 22 | 12 | 21 | 25 | – |
| COc1cc(-c2nc(N)n(Cc3ccc(C)cc3)n2)cc(OC)c1OC | 76 | 53 | 34 | 55 | 39 | IC50 (K562): 17.1 µM; inhibition (Tubulin (Homo sapiens)): 25%; IC50 (HeLa [3]): 46.9 µM; IC50 (MCF7 [4]): 73.8 µM; IC50 (PANC-1 [6]): 61.5 µM |
| COc1cc(-c2nc(N)n(CC(=O)Nc3ccc(C)cc3)n2)cc(OC)c1OC | 35 | 5 | – | – | 31 | – |
| COc1ccc(NC(=O)Cn2nc(-c3cc(OC)c(OC)c(OC)c3)nc2N)cc1OC | 41 | 14 | 22 | 12 | 42 | – |
| CCc1ccc(NC(=O)Cn2nc(-c3cc(OC)c(OC)c(OC)c3)nc2N)cc1 | 12 | – | 27 | 31 | 40 | – |
| COc1cc(-c2nc(N)n(Cc3ccccc3F)n2)cc(OC)c1OC | 33 | 5 | 24 | 33 | 35 | – |
| COc1cc(-c2nc(N)n(CC(=O)Nc3ccc(C(C)(C)C)cc3)n2)cc(OC)c1OC | 95 | 93 | 93 | 93 | 70 | IC50 (K562): 9.23 µM; Activity (HeLa [7]): 18.6%; Activity (HeLa [8]): 28.74%; inhibition (Tubulin (Homo sapiens)): 48%; Activity (HeLa [9]): 52.66%; IC50 (HeLa [3]): 18.9 µM; Activity (HeLa [10]): 56.06%; Activity (HeLa [11]): 54.33%; IC50 (MCF7 [4]): 35.6 µM; Activity (HeLa [12]): 30.96%; IC50 (PANC-1 [6]): 35.1 µM; Activity (HeLa [13]): 28.35%; Activity (HeLa [14]): 14.7%; Activity (HeLa [15]): 15.59% |
| COc1cc(-c2nc(N)n(Cc3ccc(Cl)cc3)n2)cc(OC)c1OC | 55 | 39 | 38 | 49 | 48 | – |
| COc1ccc(NC(=O)Cn2nc(-c3cc(OC)c(OC)c(OC)c3)nc2N)cc1 | 30 | – | 9 | 50 | 33 | – |
| COc1cc(-c2nc(N)n(CC(=O)c3ccc(Br)cc3)n2)cc(OC)c1OC | 41 | 6 | 12 | 27 | 38 | – |
| COc1cc(-c2nc(N)n(Cc3cccc(C#N)c3)n2)cc(OC)c1OC | 28 | 6 | 30 | 43 | – | – |
| COc1cc(-c2nc(N)n(CC(=O)Nc3ccc(C(C)C)cc3)n2)cc(OC)c1OC | 45 | 22 | – | 8 | 37 | – |
| COc1cccc(C(=O)Cn2nc(-c3cc(OC)c(OC)c(OC)c3)nc2N)c1 | 27 | – | 20 | 30 | 37 | – |
| CCCc1ccc(NC(=O)Cn2nc(-c3cc(OC)c(OC)c(OC)c3)nc2N)cc1 | 75 | 91 | 37 | 70 | 61 | IC50 (K562): 41.1 µM; inhibition (Tubulin (Homo sapiens)): 14%; IC50 (HeLa [3]): 56.1 µM; IC50 (MCF7 [4]): 44.7 µM; IC50 (PANC-1 [6]): 20 µM |
| COc1ccc(/C=C\c2cc(OC)c(OC)c(OC)c2)cc1O [COMBRETASTATIN A4] | – | – | – | – | – | IC50 (K562): 0.61 µM; IC50 (HeLa [3]): 0.0047 µM; IC50 (MCF7 [4]): 0.17 µM |
| COc1cc(-c2nc(N)n(CC(=O)Nc3c(C)cc(C)cc3C)n2)cc(OC)c1OC | 49 | 32 | 16 | 34 | 50 | – |
